≈ marks a conversion by molar mass, not a printed value. Calls of active or inactive are those of the source. No cut-off for these calls is given here.
Key:
[1] = system: Haemophilus influenzae; assay: Antimicrobial activity against Haemophilus influenzae by broth dilution technique; format: functional
Procedure, shortened: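 Haemophilus Test Medium broth dilution. Compounds in DMSO are added to final dilutions, with DMSO at most 1% v/v. MIC is the lowest concentration completely inhibiting growth.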

[2] = system: Saccharomyces cerevisiae; assay: Antimicrobial activity against Saccharomyces cerevisiae ATCC 9763 upto 100 ug/ml by broth dilution technique; format: functional, organism-based
Procedure, shortened: (§1)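 Fungi are tested by Sabouraud Liquid Medium dilution. Compounds are in DMSO, with DMSO at most 1% v/v final. Inoculum is 1×10³ fungi/mL, incubated 48 h at 30 °C. MIC is the lowest concentration completely inhibiting growth. For MFC, 100 µL of clear mixtures is subcultured into 1 mL fresh medium and read after 48 h at 30 °C.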

[3] = system: Staphylococcus aureus; assay: Antimicrobial activity against Staphylococcus aureus ATCC 25923 by broth dilution technique; format: functional
Procedure, shortened: (§2)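 Broth dilution in Mueller Hinton Broth. Compounds are dissolved in DMSO (never above 1% v/v final) and serially diluted. MIC is the lowest concentration giving complete growth inhibition.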

[4] = system: Bacillus subtilis; assay: Antimicrobial activity against Bacillus subtilis ATCC 6633 by broth dilution technique; format: functional; procedure, shortened: as §2
[5] = system: Escherichia coli; assay: Antimicrobial activity against Escherichia coli SPA27 upto 100 ug/ml by broth dilution technique; format: functional, organism-based; procedure, shortened: as §2
[6] = system: Candida tropicalis; assay: Antimicrobial activity against Candida tropicalis ATCC 1369 upto 100 ug/ml by broth dilution technique; format: functional, organism-based; procedure, shortened: as §1
[7] = system: Aspergillus niger; assay: Antimicrobial activity against Aspergillus niger ATCC 6275 upto 100 ug/ml by broth dilution technique; format: functional, organism-based; procedure, shortened: as §1
[8] = system: Streptococcus agalactiae; assay: Antimicrobial activity against Streptococcus agalactiae by broth dilution technique; format: functional; procedure, shortened: as §2
[9] = system: Enterococcus faecalis; assay: Antimicrobial activity against Streptococcus faecalis by broth dilution technique; format: functional; procedure, shortened: as §2
[10] = system: Staphylococcus epidermidis; assay: Antimicrobial activity against penicillin-resistant Staphylococcus epidermidis by broth dilution technique; format: functional
Procedure, shortened: (§3)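 Broth dilution in Mueller Hinton Broth with compounds predissolved in DMSO (at most 1% v/v). Final concentrations ranged from 100 to 0.0015, and the inoculum was 5.10⁴ bacteria/mL. Plates were incubated at 37 °C for 24 h. MIC was taken as the lowest concentration giving complete growth inhibition.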

[11] = system: Bacillus thuringiensis; assay: Antimicrobial activity against Bacillus thuringiensis var. kurstaki BGSC 4D1 by broth dilution technique; format: functional; conditions: serovar kurstaki; procedure, shortened: as §2
[12] = system: Priestia megaterium; assay: Antimicrobial activity against Bacillus megaterium by broth dilution technique; format: functional; procedure, shortened: as §2
[13] = system: Staphylococcus epidermidis; assay: Antimicrobial activity against Staphylococcus epidermidis ATCC 12228 by broth dilution technique
[14] = system: Streptococcus pyogenes; assay: Antimicrobial activity against Streptococcus pyogenes by broth dilution technique; format: functional
Procedure, shortened: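 Tryptose Phosphate Broth dilution. Compounds are dissolved in DMSO, with DMSO at most 1% v/v final. MIC is taken as the lowest concentration with complete growth inhibition.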

[15] = system: Staphylococcus haemolyticus; assay: Antimicrobial activity against Staphylococcus haemolyticus by broth dilution technique; format: functional; procedure, shortened: as §2
[16] = system: Staphylococcus aureus; assay: Antimicrobial activity against penicillin-resistant Staphylococcus aureus by broth dilution technique; format: functional; procedure, shortened: as §3
[17] = system: Micrococcus luteus; assay: Antimicrobial activity against Sarcina lutea by broth dilution technique; format: functional; procedure, shortened: as §2
[18] = system: Enterococcus faecium; assay: Antimicrobial activity against Streptococcus faecium by broth dilution technique; format: functional; procedure, shortened: as §2

Row | SMILES | MIC [1] [µg/mL] | Activity [2] | MIC [3] [µg/mL] | MIC [4] [µg/mL] | Activity [5] | Activity [6] | Activity [7] | MIC [8] [µg/mL] | MIC [9] [µg/mL] | MIC [10] [µg/mL] | MIC [11] [µg/mL] | MIC [12] [µg/mL] | MIC [13] [µg/mL] | MIC [14] [µg/mL] | MIC [15] [µg/mL] | MIC [16] [µg/mL] | MIC [17] [µg/mL] | MIC [18] [µg/mL]
1 | COc1cc(/C=C2\S/C(=N\c3nsc4ccccc34)NC2=O)ccc1O | > 100 | inactive | > 100 | > 100 | inactive | inactive | inactive | – | – | – | – | – | – | – | – | – | – | –
2 | O=C1CS/C(=N\c2nsc3ccccc23)N1 | 3 (≈ 12 µM) | inactive | > 100 | 50 (≈ 201 µM) | inactive | inactive | inactive | > 100 | > 100 | > 100 | > 100 | 100 (≈ 401 µM) | > 100 | > 100 | > 100 | > 100 | > 100 | > 100
3 | O=C1N/C(=N/c2nsc3ccccc23)S/C1=C\c1ccc(Cl)cc1 | > 100 | inactive | > 100 | 3 (≈ 8.07 µM) | inactive | inactive | inactive | 50 (≈ 134 µM) | > 100 | > 100 | 6 (≈ 16.1 µM) | 0.7 (≈ 1.88 µM) | > 100 | > 100 | > 100 | > 100 | > 100 | > 100
4 | COc1cc(/C=C2\S/C(=N/c3nc4ccccc4s3)NC2=O)ccc1O | > 100 | inactive | 6 (≈ 15.6 µM) | > 100 | inactive | inactive | inactive | > 100 | > 100 | 12 (≈ 31.3 µM) | 6 (≈ 15.6 µM) | 12 (≈ 31.3 µM) | 6 (≈ 15.6 µM) | > 100 | > 100 | 6 (≈ 15.6 µM) | 12 (≈ 31.3 µM) | > 100
5 | O=C1N/C(=N/c2nsc3ccccc23)S/C1=C\c1cccc([N+](=O)[O-])c1 | 3 (≈ 7.84 µM) | inactive | > 100 | > 100 | inactive | inactive | inactive | > 100 | > 100 | > 100 | 1.5 (≈ 3.92 µM) | 0.7 (≈ 1.83 µM) | > 100 | > 100 | > 100 | > 100 | > 100 | > 100
6 | O=C1N/C(=N\c2nc3ccccc3s2)S/C1=C\c1ccccc1[N+](=O)[O-] | > 100 | inactive | > 100 | > 100 | inactive | inactive | inactive | – | – | – | – | – | – | – | – | – | – | –
7 | COc1ccc(/C=C2\S/C(=N\c3nsc4ccccc34)NC2=O)cc1 | > 100 | inactive | > 100 | > 100 | inactive | inactive | inactive | – | – | – | – | – | – | – | – | – | – | –
8 | O=C1CSC(Nc2nccs2)=N1 | 1.5 (≈ 7.53 µM) | inactive | > 100 | 50 (≈ 251 µM) | inactive | inactive | inactive | – | – | – | – | – | – | – | – | – | – | –

From ChEMBL document CHEMBL1142406, “2-Heteroarylimino-5-benzylidene-4-thiazolidinones analogues of 2-thiazolylimino-5-benzylidene-4-thiazolidinones with antimicrobial activity: synthesis and structure-activity relationship” (2008)
